# Experimental data: ChEMBL document CHEMBL4673252, “Discovery and Early Clinical Development of Isobutyl 1-[8-Methoxy-5-(1-oxo-3H-isobenzofuran-5-yl)-[1,2,4]triazolo[1,5-a]pyridin-2-yl]cyclopropanecarboxylate (LEO 39652), a Novel "Dual-Soft" PDE4 Inhibitor for Topical Treatment of Atopic Dermatitis” (J Med Chem, 2020)
# Legend:
# [1] = Clearance in human liver microsomes at 0.5 uM incubated for 40 mins in presence of NADPH by LC-MS/MS analysis; type: ADME, Microsome; conditions: read-out: CLH
# Summary of the method: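 Human liver microsomes (0.5 mg/mL) with 1 mM NADPH and 0.5 μM test compound, incubated for 40 min. Samples were taken before NADPH and at 5, 10, 20, 40 min, quenched with cold acetonitrile containing internal standard, and analysed by LC-MS/MS. Control incubations in buffer and without NADPH. Apparent clearance was calculated from depletion.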
# [2] = Half life in human keratinocytes at 1 uM by LC-MS/MS analysis; type: ADME, cell-based, Keratinocyte
# Summary of the method: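 Plated human epidermal keratinocytes (1 × 10⁴ cells/well) with 1 μM compound in duplicate for up to 24 h; sampled at 0, 1, 2, 4, 24 h, acetonitrile precipitation, LC-MS/MS. Controls in growth medium. Half-life reported.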
# [3] = Half life in human whole blood at 0.1 uM by LC-MS/MS analysis; type: ADME, tissue-based
# [4] = Clearance in human hepatocytes at 10 uM by UPLC/TOF-MS analysis; type: ADME, cell-based, Hepatocyte
# [5] = Clearance in mini pig hepatocytes at 10 uM by UPLC/TOF-MS analysis; type: ADME, cell-based, Sus scrofa domesticus, Hepatocyte; conditions: read-out: CLH
# [6] = AUC (0 to 24 hrs) in cynomolgus monkey at 30 mg/kg, sc dosed as single administration; type: ADME, organism-based, Macaca fascicularis; parameters: time < 24 hr, route subcutaneous, dose 30 mg/kg; conditions: in vivo
# Summary of the method: (§1)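 Single subcutaneous dose of 30 mg/kg.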
# [7] = Drug exposure in Isobutyl 1-[8-Methoxy-5-(1-oxo-3H-isobenzofuran-5-yl)-[1,2,4]-triazolo[1,5-a]pyridin-2-yl]cyclopropanecarboxylate dosed cynomolgus monkey assessed as ratio of drug level to total AUC; type: ADME, organism-based, Macaca fascicularis; conditions: in vivo
# Summary of the method: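 Blood was drawn at 0.25–24 h after infusion start and 6, 12, 24 h after infusion end into EDTA-K3, then plasma stabilized with ascorbic acid. LC-MS/MS quantification of parent and metabolites; noncompartmental PK.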
# [8] = Drug exposure in of Isobutyl 1-[8-Methoxy-5-(1-oxo-3H-isobenzofuran-5-yl)-[1,2,4]-triazolo[1,5-a]pyridin-2-yl]cyclopropanecarboxylate dosed Gottingen mini pig assessed as ratio of drug level to total AUC at 0.5 to 2 mg/kg, iv measured up to 24 hrs by LC-MS/MS analysis; type: ADME, organism-based, Sus scrofa domesticus; conditions: in vivo, BLD = below limit of detection, dose 0.5-2 mg/kg
# [9] = Drug exposure in human assessed as ratio of drug level to total AUC at 0.25% of Isobutyl 1-[8-Methoxy-5-(1-oxo-3H-isobenzofuran-5-yl)-[1,2,4]-triazolo[1,5-a]pyridin-2-yl]cyclopropanecarboxylate dosed via topical administration in lipid cream; type: ADME, organism-based; conditions: in vivo, topical_or_ocular
# [10] = Cmax in cynomolgus monkey at 30 mg/kg, sc dosed as single administration; type: ADME, organism-based, Macaca fascicularis; parameters: route subcutaneous, dose 30 mg/kg; conditions: in vivo; summary of the method: as §1
# [11] = AUC (0 to 24 hrs) in human patient with atopic dermatitis at 0.25% dosed topically as lipid cream; type: ADME, organism-based; parameters: time < 24 hr, dose 0.25 %; conditions: in vivo, topical or ocular
# [12] = Cmax in human patient with atopic dermatitis at 0.25% dosed topically as lipid cream; type: ADME, organism-based; parameters: dose 0.25 %; conditions: in vivo, topical or ocular
# [13] = Drug exposure in skin of Gottingen mini pig at 0.25% dosed topically as monoglyceride cream measured after 24 hrs by LC-MS/MS analysis; type: ADME, organism-based, Sus scrofa domesticus, Skin of body; conditions: in vivo, topical_or_ocular
# Summary of the method: (§2)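 Female Göttingen minipigs received single topical application of 1 or 2.5 mg/g monoglyceride cream at 10 μL/cm² over 4 cm² of belly/flank; excess removed. At 24 h sites were tape stripped (2 + 10 strips), 8 mm punch biopsies were taken and snap frozen, then homogenized, acetonitrile precipitated and analysed by LC-MS/MS; n = 2.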
# [14] = Drug exposure in skin of Gottingen mini pig at 0.1% dosed topically as monoglyceride cream measured after 24 hrs by LC-MS/MS analysis; type: ADME, organism-based, Sus scrofa domesticus, Skin of body; conditions: in vivo, topical_or_ocular; summary of the method: as §2
# [15] = target: Phosphodiesterase 4 (Homo sapiens, UniProt P27815+Q08499+Q07343+Q08493); assay: Inhibition of PDE4 (unknown origin); type: protein assay
Compound,CLint scaled at 0.5 µM [1] [mL/min/kg],half-life at 1 µM [2] [h],half-life at 0.1 µM [3] [h],other results
COC(=O)c1cccc(-c2ccc(OC)c3nc(C4CC4)nn23)c1,> 200,> 12,> 1,
COc1ccc(-c2cccc3c2COC3=O)n2nc(C3(C(=O)NCC(C)C)CC3)nc12,95,> 12,> 1,
COc1ccc(-c2cccc(C#N)c2)n2nc(C3(C(=O)O)CC3)nc12,< 10,,,
COc1ccc(-c2ccc3c(c2)COC3=O)n2nc(C3(C(=O)OC(C)(C)C)CC3)nc12,> 200,> 12,0.183,
COc1ccc(-c2ccc3c(c2)COC3=O)n2nc(C3(C(=O)OC4COC4)CC3)nc12,97,> 12,< 0.167,
COC(=O)C1(c2nc3c(OC)ccc(-c4ccc5c(c4)COC5=O)n3n2)CC1,193,> 12,< 0.167,
COc1ccc(-c2ccc3c(c2)COC3=O)n2nc(C3(C(=O)O[C@H]4CCOC4)CC3)nc12,77,> 12,< 0.167,
COc1ccc(-c2ccc3c(c2)COC3=O)n2nc(C3(C(=O)OCC(C)(C)O)CC3)nc12,66,> 12,0.2,"CLhep predicted at 10 µM [4]: 16 mL/min/kg; CLint scaled at 10 µM [5]: > 26 mL/min/kg; AUC ([6]; 24 h, BLD = below limit of detection): Bld; Drug uptake [7]: 0.1%; Drug uptake [8]: Bld; Drug uptake ([9]; BLD = below limit of detection): Bld; Cmax ([10]; BLD = below limit of detection): Bld"
COc1ccc(-c2ccc3c(c2)COC3=O)n2nc(C3(C(=O)OC4CCCCC4)CC3)nc12,> 200,> 12,0.383,
COc1ccc(-c2ccc3c(c2)COC3=O)n2nc(C3(C(=O)OC(C)C)CC3)nc12,97,> 12,0.183,
COc1ccc(-c2ccc3c(c2)COC3=O)n2nc(C3(C(=O)OC4CCCCCC4)CC3)nc12,> 200,3.7,0.567,
COC(=O)c1ccc(-c2ccc(OC)c3nc(C4(C(=O)NCC(C)C)CC4)nn23)cc1,> 200,9,,
CCCCOC(=O)C1(c2nc3c(OC)ccc(-c4ccc5c(c4)COC5=O)n3n2)CC1,> 200,10,0.333,
COc1ccc(-c2ccc(C(=O)O)c(CO)c2)n2nc(C3(C(=O)OCC(C)(C)O)CC3)nc12,,,,CLhep predicted at 10 µM [4]: 7.1 mL/min/kg; CLint scaled at 10 µM [5]: 13 mL/min/kg; AUC(0-t) at 24 h [6]: 19.4 ng·h/mL; AUC(0-t) at 24 h [11]: 0.27 ng·h/mL; Drug uptake [7]: 1%; Drug uptake [8]: Bld; Drug uptake [9]: 1%; Cmax ([10]; read-out: Cmax): 10.5 ng/mL; Cmax [12]: 0.029 ng/mL
COc1ccc(-c2cccc(C#N)c2)n2nc(C3(CCCO)CC3)nc12,33,,,
COc1ccc(-c2ccc3c(c2)COC3=O)n2nc(C3(C(=O)OC4CCCC4)CC3)nc12,> 200,12,0.283,
CCCNC(=O)COc1c(C(=O)Cc2c(Cl)cncc2Cl)ccc(OC)c1OC,,,,Drug uptake [13]: 26 µM; Drug uptake [14]: 14 µM; IC50 [15]: 2.8 nM
COc1ccc(-c2ccc3c(c2)COC3=O)n2nc(C3(C(=O)OC4CCC4)CC3)nc12,> 200,> 9,< 0.167,
COc1ccc(-c2cccc(C#N)c2)n2nc(C3(C(=O)OCC(C)C)CC3)nc12,> 200,> 12,> 1,
COc1ccc(-c2ccc3c(c2)COC3=O)n2nc(C3CC3)nc12,64,> 12,0.2,
